Source: ChEMBL document CHEMBL1143676, “2,4,6-Trisubstituted pyridines: Synthesis, topoisomerase I and II inhibitory activity, cytotoxicity, and structure-activity relationship” (Bioorg Med Chem, 2007)
The source made the active and inactive calls. No cut-off for these calls is given here.

What was measured:
[1] = test system: A549; test: Cytotoxicity against human A549 cells after 48 hrs by SRB method; type: functional, cell-based; details: A549, 48 h
How it was run: (§1)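 SRB assay following the NCI protocol. Cells were kept in log growth with a medium change 24 h before the assay, then trypsinized and seeded at 5 × 10³ (A549, HCT15), 1 × 10⁴ (SK-MEL-2) or 2 × 10⁴ (SK-OV-3) cells/well. After 24 h preincubation at 37 °C in 5% CO₂, compounds in DMSO were added as six 3-fold dilutions (final DMSO <0.5%) for 48 h. Cells were fixed in cold 10% TCA and stained with 0.4% SRB. Bound dye was dissolved in 10 mM Tris (pH 10.5) and absorbance read at 520 nm. Survival fractions came from regression of viability against concentration.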

[2] = test system: SK-OV-3; test: Cytotoxicity against human SKOV3 cells after 48 hrs by SRB method; type: functional, cell-based; details: SK-OV-3, 48 h; how it was run: as §1
[3] = test system: SK-MEL-2; test: Cytotoxicity against human SK-MEL-2 cells after 48 hrs by SRB method; type: functional, cell-based; details: SK-MEL-2, 48 h; how it was run: as §1
[4] = test system: HCT-15; test: Cytotoxicity against human HCT15 cells after 48 hrs by SRB method; type: functional, cell-based; details: HCT-15, 48 h; how it was run: as §1
[5] = organism: Homo sapiens; test: Inhibition of human topoisomerase 2 at 20 uM
[6] = organism: Homo sapiens; test: Inhibition of human topoisomerase 2 at 100 uM
[7] = organism: Bos taurus; test: Inhibition of calf thymus topoisomerase 1 assessed as relaxation of supercoiled plasmid DNA at 20 uM
How it was run: (§2)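 Compound was added at 20 or 100 μM and the mix incubated 30 min at 37 °C. Reactions were stopped with SDS/bromophenol blue/glycerol dye, run on 1% agarose in TAE for 1 h, and stained with ethidium bromide.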

[8] = organism: Bos taurus; test: Inhibition of calf thymus topoisomerase 1 assessed as relaxation of supercoiled plasmid DNA at 100 uM; how it was run: as §2

Row | Compound | Activity [5] | Activity [6] | IC50 [1] | IC50 [2] | IC50 [3] | IC50 [4] | other results
1 | c1csc(-c2cc(-c3ccncc3)nc(-c3cccs3)c2)c1 |  |  | 4.16 µM | 5.75 µM | 3.68 µM | 1.72 µM | 
2 | c1cncc(-c2cc(-c3ccncc3)nc(-c3cccs3)c2)c1 | Active | Active |  |  |  |  | 
3 | c1coc(-c2cc(-c3cccs3)cc(-c3ccncc3)n2)c1 |  |  |  |  |  |  | Activity [7]: Active; Activity [8]: Active
4 | c1cncc(-c2cc(-c3ccco3)cc(-c3cccs3)n2)c1 |  |  | 14.5 µM | 5.9 µM | 1.95 µM | 5.87 µM | 
5 | c1ccc(-c2cc(-c3ccsc3)cc(-c3cccs3)n2)nc1 |  |  |  |  |  |  | Activity [7]: Active; Activity [8]: Active
6 | COc1cc([C@@H]2c3cc4c(cc3[C@@H](O[C@@H]3O[C@@H]5CO[C@@H](C)O[C@H]5[C@H](O)[C@H]3O)[C@H]3COC(=O)[C@H]23)OCO4)cc(OC)c1O [ETOPOSIDE] |  |  | 0.32 µM | 1.72 µM | 0.3 µM | 2.43 µM | 
7 | c1csc(-c2cc(-c3ccncc3)nc(-c3ccsc3)c2)c1 |  |  | 5.69 µM | 14.5 µM | 8.94 µM | 3.79 µM | 
8 | c1coc(-c2cc(-c3ccncc3)nc(-c3cccs3)c2)c1 |  |  | 10.9 µM | 8.69 µM | 5.43 µM | 4.18 µM | 
9 | c1cncc(-c2cc(-c3ccsc3)cc(-c3cccs3)n2)c1 |  |  | 2.73 µM | 7.49 µM | 5.61 µM | 4.06 µM | 
10 | c1ccc(-c2cc(-c3ccoc3)cc(-c3ccco3)n2)nc1 | Active | Active |  |  |  |  | 
11 | c1csc(-c2cc(-c3ccsc3)cc(-c3ccncc3)n2)c1 |  |  |  |  |  |  | Activity [7]: Active; Activity [8]: Active
12 | c1cc(-c2cc(-c3ccsc3)cc(-c3ccsc3)n2)ccn1 |  |  | 27.8 µM | 9.86 µM | 9.76 µM | 2.54 µM | 
13 | c1cncc(-c2cc(-c3ccncc3)nc(-c3ccco3)c2)c1 |  |  |  |  |  |  | Activity [7]: Active; Activity [8]: Active

More lines, main results first:

Row | Activity [5] | Activity [6] | Compound | IC50 [1] | IC50 [2] | IC50 [3] | IC50 [4] | other results
14 | Active | Active | c1cc(-c2cc(-c3ccoc3)cc(-c3ccsc3)n2)ccn1 |  |  |  |  | 
15 | Active | Active | c1cc(-c2cc(-c3ccncc3)nc(-c3ccsc3)c2)ccn1 |  |  |  |  | 
16 | Active | Active | c1coc(-c2cc(-c3ccoc3)cc(-c3ccncc3)n2)c1 |  |  |  |  | 
17 | Active | Active | c1csc(-c2cc(-c3ccoc3)cc(-c3ccncc3)n2)c1 |  |  |  |  | 
18 | Active | Active | c1coc(-c2cc(-c3ccsc3)cc(-c3ccncc3)n2)c1 |  |  |  |  | 
